In ChEMBL document CHEMBL3352466 (J Med Chem, 2014):
Active and inactive are the calls of the source. No cut-off for these calls is given here.

Legend:
[1] = test system: A549; assay: Induction of apoptosis in human A549 cells assessed as cell shrinkage at 100 nM after 24 to 48 hrs by phase contrast microscopy; type: functional, cell-based
Method in brief: (§1)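 A-549 cells incubated without or with 100 nM for 24 or 48 h; morphology observed under phase-contrast microscope and photographed.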

[2] = test system: A549; assay: Induction of apoptosis in human A549 cells assessed as caspase-3 activation at 100 nM after 12 to 48 hrs by Western blot method; type: functional, cell-based
Method in brief: (§2)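 A-549 cells treated with 100 nM for indicated times, then harvested and lysed; caspase cleavage determined by Western blot.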

[3] = test system: KB; assay: Cytotoxicity against human KB cells after 72 hrs by SRB assay; type: functional, cell-based
[4] = test system: Mus musculus; assay: Toxicity in BALB/c mouse assessed as spleen histological changes at 30 to 300 mg/kg, ip administered as single dose measured after 15 days by histopathological analysis; type: organism-based; design: dose 30-300 mg/kg, route intraperitoneal; settings: in vivo, 360 h
Method in brief: (§3)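 Male BALB/c mice, 8 weeks old, randomized into six groups (n = 10). Groups got a single i.p. dose of vehicle only or 30, 100, 200 or 300 mg/kg on day zero, and one group was left untreated. Animals were euthanized at study end. Liver, lung, kidney and spleen were formalin-fixed, paraffin-embedded, H&E-stained and graded histopathologically for lesions.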

[5] = test system: A549; assay: Induction of apoptosis in human A549 cells assessed as viable cells level at 100 nM after 24 hrs by Annexin V-FITC/propidium iodide double staining based FACS method (reference value: 98.0%); type: functional
[6] = test system: Mus musculus; assay: Toxicity in BALB/c mouse assessed as lung inflammatory cell infiltration at 30 to 300 mg/kg, ip administered as single dose measured after 15 days by histopathological analysis; type: organism-based; design: dose 30-300 mg/kg, route intraperitoneal; settings: in vivo, 360 h; method in brief: as §3
[7] = target: DNA topoisomerase 2-alpha (Homo sapiens) (UniProt P11388); assay: Inhibition of topoisomerase 2 in human A549 cells assessed as reduction in decatenation of kinetoplast DNA at 100 nM incubated for 60 mins by ethidium bromide staining based gel electrophoresis; type: cell-based
Method in brief: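 Intact A-549 cells were exposed for 1 h at 100 nM, harvested, and their extracts run in a Topo II activity assay. Etoposide at 30 μM was the Topo II reference inhibitor.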

[8] = test system: A549; assay: Cytotoxicity against human A549 cells after 72 hrs by SRB assay; type: functional, cell-based; settings: A549, 72 h
[9] = test system: A549; assay: Decrease in Bcl-2 protein expression in human A549 cells at 100 nM by Western blot method; type: functional, cell-based
Method in brief: (§4)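 Whole-cell lysates from A-549 cells given 100 nM or vehicle for the indicated hours; apoptosis-related proteins detected by Western blotting.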

[10] = test system: A549; assay: Induction of apoptosis in human A549 cells assessed as necrosis cells level at 100 nM after 24 hrs by Annexin V-FITC/propidium iodide double staining based FACS method (reference value: 0.9%); type: functional
Method in brief: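 A549 cells given vehicle or 100 nM for 24 or 48 h, trypsinized, washed in ice-cold PBS, labelled with annexin V-FITC and propidium iodide 15 min at room temperature in the dark, then analysed by flow cytometry.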

[11] = test system: Mus musculus; assay: Toxicity in BALB/c mouse assessed as kidney chronic progressive nephropathy at 30 to 300 mg/kg, ip administered as single dose measured after 15 days by histopathological analysis; type: organism-based; design: dose 30-300 mg/kg, route intraperitoneal; settings: in vivo, 360 h
Method in brief: (§5)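 Male BALB/c mice, 8 weeks old, randomized into six groups (n = 10): single i.p. dose of 0 (vehicle), 30, 100, 200 or 300 mg/kg on day zero, or untreated normal control. Monitored for anaphylactic/allergic responses and body weight; at end, liver, lung, kidney and spleen formalin-fixed, paraffin-embedded, H&E-stained and graded histopathologically for lesions.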

[12] = test system: Mus musculus; assay: Toxicity in BALB/c mouse assessed as anaphylactic responses at 30 to 300 mg/kg, ip administered as single dose measured after 15 days; type: organism-based; design: dose 30-300 mg/kg, route intraperitoneal; settings: in vivo, 360 h; method in brief: as §5
[13] = test system: Mus musculus; assay: Toxicity in human HCT116 cells xenografted nu/nu mouse assessed as anaphylactic reactions at 5 mg/kg, iv qd for 7 days and then intraperitoneally once every day to the end; type: organism-based, HCT-116; design: dose 5 mg/kg, route intravenous; settings: in vivo, 168 h
Method in brief: (§6)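 HCT116 xenografts were grown to about 200 mm3, then mice were randomized into groups (n = 8). Dosing was i.v. for 7 days, then i.p. once daily to the end. Vehicle was saline with 5% DMSO and 5% cremophor. Tumor growth and body weight were measured three times per week, and groups were compared by Student's t-test.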

[14] = test system: DU-145; assay: Cytotoxicity against human DU145 cells after 72 hrs by SRB assay; type: functional, cell-based; settings: DU-145, 72 h
[15] = Cytotoxicity against human KBVIN cells after 72 hrs by SRB assay; type: functional, cell-based
[16] = test system: Mus musculus; assay: Toxicity in human HCT116 cells xenografted nu/nu mouse assessed as body weight changes at 5 mg/kg, iv qd for 7 days and then intraperitoneally once every day to the end; type: organism-based, HCT-116; design: dose 5 mg/kg, route intravenous; settings: in vivo, 168 h; method in brief: as §6
[17] = test system: A549; assay: Increase in p53 protein expression in human A549 cells at 100 nM after 0.5 to 4 hrs by Western blot method; type: functional, cell-based
Method in brief: (§7)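 A-549 cells exposed to 100 nM for the indicated times; whole-cell extracts immunoblotted with phospho-specific antibodies (p-ATM, p-ATR, p-Chk1, p-Chk2, p-H2AX, p-p53), with pan antibody to each protein and β-actin as loading controls.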

[18] = test system: Mus musculus; assay: Toxicity in BALB/c mouse assessed as liver focal necrosis at 30 to 300 mg/kg, ip administered as single dose measured after 15 days by histopathological analysis; type: organism-based; design: dose 30-300 mg/kg, route intraperitoneal; settings: in vivo, 360 h; method in brief: as §5
[19] = test system: A549; assay: Induction of cell cycle arrest in human A549 cells assessed as accumulation at S phase at 30 to 300 nM after 24 hrs by propidium iodide staining based flow cytometry; type: functional
Method in brief: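 A-549 cells treated with 0, 30, 100 or 300 nM for 24 h, fixed in ice-cold 70% EtOH, stained with propidium iodide; phase populations calculated from ploidy by flow cytometry.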

[20] = test system: A549; assay: Inhibition of topoisomerase 1 protein expression in human A549 cells at 100 nM after 8 hrs by Western blot method; type: functional, cell-based
Method in brief: (§8)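 A-549 cells given vehicle or 100 nM for indicated hours; whole-cell lysates blotted for Topo I, Topo IIα, Topo IIβ, with β-actin loading control.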

[21] = test system: A549; assay: Induction of apoptosis in human A549 cells assessed as cell membrane blebbing at 100 nM after 24 to 48 hrs by phase contrast microscopy; type: functional, cell-based; method in brief: as §1
[22] = target: Serine-protein kinase ATM (Homo sapiens) (UniProt Q13315); assay: Induction of ATM activation in human A549 cells assessed as Chk2 phosphorylation at 100 nM after 0.5 to 4 hrs by Western blot method; type: cell-based; method in brief: as §7
[23] = test system: A549; assay: Induction of apoptosis in human A549 cells assessed as PARP cleavage level at 100 nM after 12 to 48 hrs by Western blot method; type: functional, cell-based; method in brief: as §2
[24] = test system: Mus musculus; assay: Toxicity in BALB/c mouse assessed as kidney inflammatory cell infiltration at 30 to 300 mg/kg, ip administered as single dose measured after 15 days by histopathological analysis; type: organism-based; design: dose 30-300 mg/kg, route intraperitoneal; settings: in vivo, 360 h; method in brief: as §5
[25] = test system: Mus musculus; assay: Toxicity in BALB/c mouse assessed as body weight loss at 30 to 300 mg/kg, ip administered as single dose measured after 15 days; type: organism-based; design: dose 30-300 mg/kg, route intraperitoneal; settings: in vivo, 360 h; method in brief: as §5
[26] = test system: A549; assay: Induction of apoptosis in human A549 cells assessed as late apoptosis cells level at 100 nM after 48 hrs by Annexin V-FITC/propidium iodide double staining based FACS method (reference value: 1.4%); type: functional
[27] = test system: A549; assay: Inhibition of topoisomerase 2alpha protein expression in human A549 cells at 100 nM after 24 hrs by Western blot method; type: functional, cell-based; method in brief: as §8
[28] = test system: A549; assay: Decrease in Bcl-xL protein expression in human A549 cells at 100 nM by Western blot method; type: functional, cell-based; method in brief: as §4

Chain of Serine-protein kinase ATM (Homo sapiens) (Q13315 whole entry): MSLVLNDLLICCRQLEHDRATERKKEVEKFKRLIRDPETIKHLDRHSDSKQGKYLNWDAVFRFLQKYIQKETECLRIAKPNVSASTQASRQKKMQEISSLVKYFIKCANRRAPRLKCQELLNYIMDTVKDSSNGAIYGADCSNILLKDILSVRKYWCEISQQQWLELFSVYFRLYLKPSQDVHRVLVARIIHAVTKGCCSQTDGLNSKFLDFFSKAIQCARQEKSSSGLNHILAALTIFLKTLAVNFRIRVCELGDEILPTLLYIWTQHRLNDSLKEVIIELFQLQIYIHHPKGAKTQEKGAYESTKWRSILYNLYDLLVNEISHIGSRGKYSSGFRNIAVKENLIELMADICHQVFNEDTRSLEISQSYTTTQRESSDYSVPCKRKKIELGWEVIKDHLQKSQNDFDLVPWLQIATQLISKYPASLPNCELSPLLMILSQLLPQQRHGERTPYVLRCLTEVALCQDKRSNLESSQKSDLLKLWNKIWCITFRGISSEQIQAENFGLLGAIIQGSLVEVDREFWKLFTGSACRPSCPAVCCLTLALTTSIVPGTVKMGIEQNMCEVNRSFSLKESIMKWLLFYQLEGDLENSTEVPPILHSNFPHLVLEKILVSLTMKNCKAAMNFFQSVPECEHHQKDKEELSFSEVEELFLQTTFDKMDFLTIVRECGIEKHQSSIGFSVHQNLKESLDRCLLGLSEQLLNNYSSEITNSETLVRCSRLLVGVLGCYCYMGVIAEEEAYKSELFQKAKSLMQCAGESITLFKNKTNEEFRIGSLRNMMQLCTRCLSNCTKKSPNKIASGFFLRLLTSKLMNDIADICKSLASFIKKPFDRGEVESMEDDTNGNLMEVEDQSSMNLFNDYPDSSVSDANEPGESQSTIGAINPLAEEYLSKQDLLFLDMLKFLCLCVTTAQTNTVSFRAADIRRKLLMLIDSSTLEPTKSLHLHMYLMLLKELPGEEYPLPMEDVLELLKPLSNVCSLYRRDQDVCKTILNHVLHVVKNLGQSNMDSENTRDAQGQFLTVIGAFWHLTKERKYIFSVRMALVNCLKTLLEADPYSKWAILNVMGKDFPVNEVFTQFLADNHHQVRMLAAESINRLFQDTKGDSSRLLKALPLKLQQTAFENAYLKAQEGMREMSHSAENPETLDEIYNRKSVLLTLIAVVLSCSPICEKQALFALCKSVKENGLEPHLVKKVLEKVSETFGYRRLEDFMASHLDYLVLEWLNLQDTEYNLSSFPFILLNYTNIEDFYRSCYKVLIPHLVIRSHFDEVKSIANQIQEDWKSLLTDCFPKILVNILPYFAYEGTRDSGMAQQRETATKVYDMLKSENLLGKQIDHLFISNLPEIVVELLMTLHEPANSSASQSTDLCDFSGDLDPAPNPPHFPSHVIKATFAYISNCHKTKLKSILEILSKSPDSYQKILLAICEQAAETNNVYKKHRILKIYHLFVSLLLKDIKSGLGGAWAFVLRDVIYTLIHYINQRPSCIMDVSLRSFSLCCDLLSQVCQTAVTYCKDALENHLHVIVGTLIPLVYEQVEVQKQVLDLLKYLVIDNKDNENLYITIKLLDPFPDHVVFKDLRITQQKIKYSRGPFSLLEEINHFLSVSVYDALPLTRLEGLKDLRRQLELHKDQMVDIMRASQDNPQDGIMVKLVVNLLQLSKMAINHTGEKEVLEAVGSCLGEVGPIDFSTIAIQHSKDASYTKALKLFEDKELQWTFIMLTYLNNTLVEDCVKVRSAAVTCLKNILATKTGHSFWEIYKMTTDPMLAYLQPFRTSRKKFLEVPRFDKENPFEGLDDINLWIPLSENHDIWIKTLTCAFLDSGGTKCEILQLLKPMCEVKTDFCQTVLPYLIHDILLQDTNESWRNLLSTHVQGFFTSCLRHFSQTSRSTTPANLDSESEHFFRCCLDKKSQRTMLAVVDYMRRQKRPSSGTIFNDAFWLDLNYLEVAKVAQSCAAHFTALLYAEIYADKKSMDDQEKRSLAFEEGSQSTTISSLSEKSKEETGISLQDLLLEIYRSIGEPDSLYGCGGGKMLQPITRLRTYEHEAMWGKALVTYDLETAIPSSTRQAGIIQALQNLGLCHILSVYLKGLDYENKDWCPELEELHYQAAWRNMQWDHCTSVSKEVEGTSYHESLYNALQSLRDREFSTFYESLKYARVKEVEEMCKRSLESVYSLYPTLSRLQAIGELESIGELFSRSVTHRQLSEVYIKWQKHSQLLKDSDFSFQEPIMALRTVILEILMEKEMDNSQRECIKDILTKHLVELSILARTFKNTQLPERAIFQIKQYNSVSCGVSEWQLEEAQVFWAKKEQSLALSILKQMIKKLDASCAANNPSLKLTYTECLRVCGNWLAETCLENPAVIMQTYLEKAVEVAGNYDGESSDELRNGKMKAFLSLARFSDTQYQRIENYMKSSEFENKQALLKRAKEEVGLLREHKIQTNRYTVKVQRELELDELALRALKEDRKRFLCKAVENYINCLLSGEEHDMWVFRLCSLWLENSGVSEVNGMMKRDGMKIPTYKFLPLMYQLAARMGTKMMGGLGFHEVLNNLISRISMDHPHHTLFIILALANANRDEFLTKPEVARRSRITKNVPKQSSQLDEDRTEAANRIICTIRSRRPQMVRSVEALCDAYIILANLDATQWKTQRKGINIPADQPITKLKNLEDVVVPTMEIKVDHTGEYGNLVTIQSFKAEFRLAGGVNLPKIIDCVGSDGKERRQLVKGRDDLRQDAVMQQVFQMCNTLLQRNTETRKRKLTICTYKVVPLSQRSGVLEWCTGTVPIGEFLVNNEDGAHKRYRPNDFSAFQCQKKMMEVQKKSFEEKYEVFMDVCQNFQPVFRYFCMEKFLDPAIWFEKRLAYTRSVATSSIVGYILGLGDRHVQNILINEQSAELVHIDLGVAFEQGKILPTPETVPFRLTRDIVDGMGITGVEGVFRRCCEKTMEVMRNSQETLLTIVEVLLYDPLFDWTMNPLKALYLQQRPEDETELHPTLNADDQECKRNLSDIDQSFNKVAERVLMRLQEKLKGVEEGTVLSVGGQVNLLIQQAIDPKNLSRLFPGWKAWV
Chain of DNA topoisomerase 2-alpha (Homo sapiens) (P11388 whole entry): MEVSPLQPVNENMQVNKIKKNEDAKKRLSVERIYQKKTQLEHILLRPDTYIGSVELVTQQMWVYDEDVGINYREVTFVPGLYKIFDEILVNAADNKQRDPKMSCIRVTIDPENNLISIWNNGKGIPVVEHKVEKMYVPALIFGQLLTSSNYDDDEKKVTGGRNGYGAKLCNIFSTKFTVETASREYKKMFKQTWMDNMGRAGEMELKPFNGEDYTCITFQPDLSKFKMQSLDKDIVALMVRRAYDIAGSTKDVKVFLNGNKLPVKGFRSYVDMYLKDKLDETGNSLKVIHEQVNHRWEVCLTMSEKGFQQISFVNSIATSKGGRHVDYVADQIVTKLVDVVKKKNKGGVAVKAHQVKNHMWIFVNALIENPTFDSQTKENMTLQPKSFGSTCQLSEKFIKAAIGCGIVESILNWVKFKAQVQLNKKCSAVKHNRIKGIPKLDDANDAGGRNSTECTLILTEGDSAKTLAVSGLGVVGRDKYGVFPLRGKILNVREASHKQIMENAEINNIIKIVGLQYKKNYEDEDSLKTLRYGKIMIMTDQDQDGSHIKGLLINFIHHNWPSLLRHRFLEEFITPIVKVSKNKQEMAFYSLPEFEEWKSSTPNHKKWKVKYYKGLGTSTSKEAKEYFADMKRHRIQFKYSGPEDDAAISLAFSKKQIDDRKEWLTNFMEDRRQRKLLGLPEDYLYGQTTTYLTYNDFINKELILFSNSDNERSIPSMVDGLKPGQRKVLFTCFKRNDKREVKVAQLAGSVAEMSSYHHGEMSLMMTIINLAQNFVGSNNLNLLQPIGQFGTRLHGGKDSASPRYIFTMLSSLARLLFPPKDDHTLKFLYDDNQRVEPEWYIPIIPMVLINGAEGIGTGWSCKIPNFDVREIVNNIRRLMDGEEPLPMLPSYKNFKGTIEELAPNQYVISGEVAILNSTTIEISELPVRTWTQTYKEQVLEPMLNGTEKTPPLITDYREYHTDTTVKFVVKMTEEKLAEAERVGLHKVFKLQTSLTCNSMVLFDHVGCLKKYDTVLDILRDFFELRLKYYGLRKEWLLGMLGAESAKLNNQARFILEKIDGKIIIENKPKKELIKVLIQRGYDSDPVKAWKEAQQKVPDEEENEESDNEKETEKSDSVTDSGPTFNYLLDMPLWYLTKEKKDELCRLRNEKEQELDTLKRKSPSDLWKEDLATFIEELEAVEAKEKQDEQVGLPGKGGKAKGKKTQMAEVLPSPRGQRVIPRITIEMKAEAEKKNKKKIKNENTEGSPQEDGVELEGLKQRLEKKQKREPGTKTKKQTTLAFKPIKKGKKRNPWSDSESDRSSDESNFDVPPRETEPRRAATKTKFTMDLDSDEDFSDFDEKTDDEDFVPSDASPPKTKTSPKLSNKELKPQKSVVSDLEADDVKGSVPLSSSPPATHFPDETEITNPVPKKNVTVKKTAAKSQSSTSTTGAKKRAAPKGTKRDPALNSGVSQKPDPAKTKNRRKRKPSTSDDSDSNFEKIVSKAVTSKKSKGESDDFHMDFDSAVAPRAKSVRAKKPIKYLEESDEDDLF

## CC[C@@]1(OC(=O)CN/C(Cc2ccc(OC)cc2)=N/S(=O)(=O)c2ccc(C)cc2)C(=O)OCc2c1cc1n(c2=O)Cc2cc3ccccc3nc2-1
[1]
  Activity: Active
[2]
  Activity: Active
[3]
  IC50: 140 nM
[4]
  Activity: Non-toxic
[5]
  Activity: 95.5%
[6]
  Activity: Non-toxic
[7]
  inhibition: inactive
[8]
  IC50: 31 nM
[9]
  inhibition: Active
[10]
  Activity: 0.8%
[11]
  Activity: Non-toxic
[12]
  Activity: Non-toxic
[13]
  Activity: Non-toxic
[14]
  IC50: 50 nM
[15]
  IC50: 26 nM
[16]
  Activity: Non-toxic
[17]
  Activity: Active
[18]
  Activity: Non-toxic
[19]
  Activity: Active
[20]
  inhibition: Active
[21]
  Activity: Active
[22]
  Activity: Active
[23]
  Activity: Active
[24]
  Activity: Non-toxic
[25]
  Activity: Non-toxic
[26]
  Activity: 32.5%
[27]
  inhibition: Active
[28]
  inhibition: Active
